Measured values pooled from the literature.
Lines come from different studies, so protocols differ.
Target: Interleukin-1 receptor-associated kinase 4 (IRAK4, Homo sapiens, UniProt Q9NWZ3)
Sequence (Q9NWZ3 1-460, as in one of the studies): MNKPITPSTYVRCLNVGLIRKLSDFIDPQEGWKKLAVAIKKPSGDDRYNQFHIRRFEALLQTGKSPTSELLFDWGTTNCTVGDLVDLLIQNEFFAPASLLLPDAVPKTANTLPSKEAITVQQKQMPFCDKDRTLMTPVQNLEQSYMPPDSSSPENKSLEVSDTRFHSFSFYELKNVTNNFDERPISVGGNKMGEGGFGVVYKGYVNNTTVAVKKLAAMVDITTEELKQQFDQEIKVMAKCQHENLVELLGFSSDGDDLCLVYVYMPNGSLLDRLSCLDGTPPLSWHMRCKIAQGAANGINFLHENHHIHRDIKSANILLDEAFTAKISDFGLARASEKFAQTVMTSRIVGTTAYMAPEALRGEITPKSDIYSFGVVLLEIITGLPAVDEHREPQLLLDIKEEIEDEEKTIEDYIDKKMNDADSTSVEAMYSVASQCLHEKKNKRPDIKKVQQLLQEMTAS

O=C(Nc1c[nH]nc1C(=O)NC1CCNCC1)c1cc(F)cc(F)c1 — remaining binding (binding, competition with immobilised ligand; 1 µM): 100%
Nc1ncc2c(n1)-c1c([nH]c3ccc(C#CC4CC4)cc13)CCCC2 — remaining binding (binding, competition with immobilised ligand; 1 µM): 86%
CCS(=O)(=O)c1cc2cc(C[C@](O)(CC(C)(C)c3ccc(F)cc3C(N)=O)C(F)(F)F)[nH]c2cn1 — remaining binding (cell-free assay, competition with immobilised ligand; 1 µM): 100%
Cc1cnn2ncc(-c3ccnc(N(C)C)n3)c2c1 — remaining binding (binding; 1 µM): 100%
CNCc1ccccc1-c1csc([C@H](C)Nc2nc(C)nc3cc(OC)c(OC)cc23)c1 — remaining binding (cell-free assay, competition with immobilised ligand; 1 µM): 89%
CC1CCCN1c1nccc(-c2cnn3ncccc23)n1 (centres unmarked) — remaining binding (binding; 1 µM): 84%
O=C(NCCCN1CCOCC1)c1ccc(Nc2nccc(-c3cc4ccccc4s3)n2)cc1 — remaining binding (binding, competition with immobilised ligand; 1 µM): 75%
CN([C@@H]1CCc2c(CC(=O)O)c3cc(S(C)(=O)=O)ccc3n2C1)S(=O)(=O)c1ccc(F)cc1 — remaining binding (cell-free assay, competition with immobilised ligand; 1 µM): 95%
O=C(c1ccc(Nc2nccc(-c3cc4ccccc4s3)n2)cc1)N1CCC(N2CCCC2)CC1 — remaining binding (binding, competition with immobilised ligand; 1 µM): 100%
CNC(=O)[C@@H]1CC[C@@H](n2c(-c3ccc4cnccc4c3)nc3ccc(C(=O)NCc4cccc(C(N)=O)c4)cc32)C1 — remaining binding (binding, competition with immobilised ligand; 1 µM): 100%
CN(C)c1ncc(F)c(-c2cnn3ncccc23)n1 — remaining binding (binding; 1 µM): 69%
c1cncc(-c2cccc(Nc3nccc(NC4CCCCC4)n3)c2)c1 — remaining binding (binding, competition with immobilised ligand; 10 µM): 34%
CCOC(=O)c1cc2cc(-c3cc(C(=O)NCc4ccc(C(=O)O)cc4)nn3C)ccc2[nH]1 — remaining binding (cell-free assay, competition with immobilised ligand; 0.1 µM): 91%
COc1cnc(Nc2cccc(S(N)(=O)=O)c2)nc1N1CCN(c2ccccc2)CC1 — remaining binding (binding, competition with immobilised ligand; 1 µM): 65%
CN(c1nccc(-c2cnn3ncccc23)n1)C1CC1 — remaining binding (binding; 1 µM): 100%
O=C(O)[C@H]1[C@H](Cn2nnc3ccccc3c2=O)CC[C@@H]1C(=O)c1ccc(OCCC2CCOCC2)cc1 — remaining binding (cell-free assay, competition with immobilised ligand; 1 µM): 76%
CN(CCCC(F)(F)F)c1nccc(-c2cnn3ncccc23)n1 — remaining binding (binding; 1 µM): 100%
O=C1NC(c2ccccn2)Sc2ccccc21 (centres unmarked) — remaining binding (cell-free assay, competition with immobilised ligand; 1 µM): 100%
C[C@H]1CCN(c2nccc(-c3cnn4ncccc34)n2)C1 — remaining binding (binding; 1 µM): 73%
O=C(NCCCN1CCOCC1)c1ccc(Nc2ncc(Cl)c(-c3ccc(Cl)s3)n2)cc1 — remaining binding (binding, competition with immobilised ligand; 1 µM): 75%
